# TNAP inh noacc: blocks human TNAP activity with no phosphate acceptor present; P05186; purified TNAP, CDP-star luminescence, 30 min; inhibition, % at 20 µM; 200,000 tested, 0.26% active; AID 1012;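 active = tissue-nonspecific alkaline phosphatase inhibition above about 50% at 20 µM in the single-dose screen, limit read from the data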;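 also: 0% = DMSO negative control and 100% = EDTA positive control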
# Target sequence (P05186 whole entry, looked up): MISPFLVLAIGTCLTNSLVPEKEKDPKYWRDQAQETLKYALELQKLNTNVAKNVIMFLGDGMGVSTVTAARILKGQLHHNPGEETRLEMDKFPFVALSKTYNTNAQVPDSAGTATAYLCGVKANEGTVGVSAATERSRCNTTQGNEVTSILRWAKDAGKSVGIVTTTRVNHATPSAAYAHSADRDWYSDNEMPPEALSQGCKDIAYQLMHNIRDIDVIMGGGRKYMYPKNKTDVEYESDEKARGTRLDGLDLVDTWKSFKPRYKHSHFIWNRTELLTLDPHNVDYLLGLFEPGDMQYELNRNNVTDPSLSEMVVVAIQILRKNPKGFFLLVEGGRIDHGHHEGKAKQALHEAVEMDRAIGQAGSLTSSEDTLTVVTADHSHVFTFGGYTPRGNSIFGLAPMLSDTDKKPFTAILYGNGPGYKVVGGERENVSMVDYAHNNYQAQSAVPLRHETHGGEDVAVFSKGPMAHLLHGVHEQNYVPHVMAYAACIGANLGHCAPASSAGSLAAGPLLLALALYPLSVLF
# TNAP act hi DEA: TNAP (human) activation, high acceptor. P05186. purified TNAP, CDP-star luminescence, 1 M DEA, 30 min; stronger effect = higher value; 0 = EDTA background, 1 = DMSO-only activity. activation factor at 20 µM. 200,000 tested, under 10 active. AID 1136;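 active = activation factor at least 2 at 20 µM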
#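 Assay system: human TNAP; Input: enzyme diluted 1/800 final; Reagent: CDP-star luminogenic substrate at 100 µM final; Timing: 30 min, room temperature; Signal: luminescence; Evaluation: TNAP activation factor scaled between EDTA and DMSO control wells.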
# PTEN del growth: suppresses growth of cells with PTEN deletion; HCT116 PTEN-null viability, CellTiter-Glo, 60 h; stronger effect = lower value; viability, % at 10 µM; 140,000 tested, 1.2% active; AID 827;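 active = viability at or below a set limit, 4 SD under the median of all tested compounds, cut at about 3.7% in these data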;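 also: PTEN knockout HCT116 line with beta catenin targeted HCT116 as companion control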
# TNAP inh hiacc: blocks human TNAP under high phosphate acceptor concentration; P05186; purified TNAP, CDP-star luminescence, 1 M DEA; inhibition, % at 20 µM; 200,000 tested, 0.03% active;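 active = over 50% inhibition of tissue-nonspecific alkaline phosphatase at 20 µM in the single-dose screen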;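 also: plate controls were DMSO wells for no effect and EDTA-quenched wells as full inhibition for full effect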
# bCat KO growth: beta-catenin-lacking colon tumor cell growth suppression; HCT116 beta-catenin knockout viability, CellTiter-Glo, 60 h; stronger effect = lower value; viability, % at 10 µM; 140,000 tested, 1.5% active; AID 818;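 active = viability at or under a set limit, the compound median less 4 SD, cut at about 6% in these data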;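 also: 0% = Hyamine 1622 control at 20 µM and 100% = untreated cell control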
# L major viab: reduces viability of Leishmania major promastigotes; resazurin fluorescence viability; inhibition, % at 10 µM; 200,000 tested, 9% active; AID 1063; in the data active = inhibition above about 50%;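 also: promastigotes grown with compound for 44 hours at 28 °C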
# Numbers without * were called inactive; / = not tested or not shown. Only some compounds are listed: those with a hit (about 9.6% of all), similar ones and a draw of the others.
SMILES,TNAP inh noacc,TNAP act hi DEA,PTEN del growth,TNAP inh hiacc,bCat KO growth,L major viab
COc1ccc(C(CCNCc2ccccc2)c2ccc(F)cc2)cc1 (stereo unspecified),-17,1.1,2.4*,-6,2.0*,99*
Cc1ccccc1-n1c(SCC(=O)Nc2ccccc2)nc2nc3c(cc2c1=O)CCCC3,-14,1,68,0,75,98*
CC(=O)Nc1ccc(S(=O)(=O)N/N=C/c2ccc(C)s2)cc1,-9,1,106,-2,91,45
Cc1nn(-c2ccccc2)c(Cl)c1C(=O)N(C)c1nc(-c2ccc(F)cc2)cs1,-2,1,88,4,88,16
CN(C)CCCN1c2ccccc2Sc2ccccc21,-2,1,54,2,64,17
COc1ccc(C)cc1NC(=S)NC(C)c1ccc(OC)c(OC)c1 (stereo unspecified),-8,1,/,-3,/,54*
COc1ccc2[nH]cc(C(=O)CNc3nc(C)cs3)c2c1,56*,1.1,67,-8,71,6
CCSC1=C(C#N)C(c2ccc(Cl)cc2)C2=C(CCCC2=O)N1 (stereo unspecified),-11,1,23,-5,19,95*
O=C(Nc1nc(-c2ccco2)c(-c2ccco2)s1)C1CCC1,-8,1,72,-1,78,86*
Cc1ccc(C)c(N2CCN(CCCNC(=O)Cn3cc4c(n3)CCCCC4)CC2)c1,-8,1,1.7*,3,2.1*,0
NC(=O)COC(=O)CCSc1ccc(Cl)cc1,-11,1,/,-5,/,-6
C=CCNC(=O)c1ccc(C2SCC(=O)N2Cc2ccccc2)cc1 (stereo unspecified),-9,1,/,-4,/,-4
O=C(NC(=S)NCCN1CCOCC1)c1ccc(Cl)cc1,-10,1,92,2,95,-2
CC(C)CN1C(=O)/C(=C(/C#N)C(=O)NC2CCCCC2)c2ccccc21,-4,1,/,2,/,97*
OC(c1ccccc1)C1CN(Cc2ccccc2)CCC1(O)c1ccccc1 (stereo unspecified),-6,1,86,3,88,85*
Cc1ccc(S(=O)(=O)NC2=C(N3CCN(c4ccccc4F)CC3)C(=O)c3ccccc3C2=O)cc1,11,1,56,1,65,96*
O=C(O)c1cc(NS(=O)(=O)c2ccc(N3CCOCC3)c([N+](=O)[O-])c2)cc(C(=O)O)c1,3,0.9,98,8,95,44
Cc1ccc(OCC(=O)Nc2ccc3c(c2)OC(F)(F)O3)c([N+](=O)[O-])n1,-2,1,84,2,90,0
CC(C)CNC(=O)Nc1ccc(F)c(Cl)c1,-4,1,/,1,/,34
Cc1ccc(S(=O)(=O)C(C#N)=C2N(C)c3ccccc3N2C)cc1,-16,1.1,/,-6,/,11
COCCCNCCOCCSc1ccc(Cl)cc1,-7,1,93,-5,86,98*
CCCOc1ccc(CSC2=NCCN2)cc1[N+](=O)[O-],-9,1,47,-5,31,57*
O=C(CSc1nc2ccccc2[nH]1)NCCc1ccc(Cl)cc1,-49,1,93,-4,88,56*
CCCCN(C(C)=O)c1c(N)n(CCC)c(=O)n(CC(=O)Nc2cc(Cl)cc(Cl)c2)c1=O,-9,1,/,-2,/,-6
CCOC(=O)N1CCC(N2CCN(CCC(C)C)C(CCO)C2)CC1 (stereo unspecified),-7,1,/,-3,/,21
SMILES,TNAP inh noacc,TNAP act hi DEA,PTEN del growth,TNAP inh hiacc,bCat KO growth,L major viab
COCCOC(=O)C1=C(C)NC(=O)N(C(C)=O)C1c1ccc(Cl)cc1 (stereo unspecified),-6,1,92,2,80,88*
Cc1cc(NC(=O)CSc2nnc(N)s2)c([N+](=O)[O-])cc1C,-9,1,/,-2,/,-5
COc1ccc(N2CCN(C(=O)CN(C3CCCCC3)S(C)(=O)=O)CC2)cc1,-6,1,/,-5,/,-3
O=C(NCc1ccco1)c1cccc(NC(=O)c2ccco2)c1,-15,1,104,-4,97,79*
CC(=O)Nc1ccc(S(=O)(=O)NCC(=O)OCc2ccccc2)cc1,-12,1,63,-5,69,-6
Cc1cc(NC(c2ccc(Cl)cc2)c2ccc3cccnc3c2O)no1 (stereo unspecified),-19,1.1,10,-7,4.3*,100*
CCOC(=O)C1(Cc2ccccc2)CCCN(C2CCCC2)C1 (stereo unspecified),-10,1.1,/,-8,/,76*
COc1ccc(C2NC(c3ccc(OC)cc3OC)C(C)C(=O)C2C)c(OC)c1 (stereo unspecified),-10,1,/,-4,/,-6
COc1cc(NC(=S)Nc2ccc(Br)cc2Cl)c(OC)cc1Cl,3,1,107,3,99,32
Cc1ccccc1C(=O)NC(=S)Nc1ccc(Oc2ccc(Cl)cc2)cc1,-4,1,75,0,84,-6
Cc1c(C(=O)NN2CCOCC2)oc2ccccc12,-7,1,/,0,/,-1
CN1CCN(C(=S)c2ccc(N(C)C)cc2)CC1,-7,1,93,-1,93,94*
O=C(CCN1CCCCC1)c1ccccc1,-19,1,92,-3,85,74*
CSc1nc(Cc2ccccc2)nc2ccccc12,-12,1.1,/,-8,/,1
O=C(/C=C/c1ccc([N+](=O)[O-])cc1)NCc1ccccn1,-12,1.1,104,-5,104,12
CCn1c(SCC(=O)N2CCN(c3ccccc3)CC2)nnc1-c1c[nH]c2ccccc12,8,1,18,-3,15,58*
Cc1ccc(CNS(=O)(=O)c2ccc3c(c2)n(C)c(=O)c(=O)n3C)cc1,-12,1.1,/,-6,/,99*
COc1ccc(N(CC(=O)NCCC2=CCCCC2)S(=O)(=O)c2ccccc2)cc1OC,-11,1,/,-1,/,73*
CC12CN3CCN(CC(C3)/C1=N\NC(=O)Nc1cccc(Cl)c1)C2,-2,1,/,1,/,6
CN(C)CCCN(Cc1ccccc1)C(=S)Nc1ccc(OC(F)F)cc1,-10,1,90,-1,92,99*
